This passage reports MIC results from ChEMBL document CHEMBL1140194, “Convenient access to 1,3,4-trisubstituted pyrazoles carrying 5-nitrothiophene moiety via 1,3-dipolar cycloaddition of sydnones with acetylenic ketones and their antimicrobial evaluation” (2008).

As a reminder, the MIC is the lowest concentration found to suppress growth. A lower MIC goes with inhibition by little substance.

Type in all cases: functional
For assay [1], the system named is Staphylococcus aureus. The assay can be described thus: Antimicrobial activity against Staphylococcus aureus ATCC 25923 after 16 to 18 hrs by serial dilution method. A digest of the protocol:
(§1)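 Compounds were dissolved in dimethylformamide as stock. An 18-h broth culture was inoculated by loop into nutrient broth and grown 4 h at 37 °C. Stock was serially diluted by 0.5 mL transfers across tubes 1–10, with tube 11 as growth control. About 0.5 mL diluted culture was added per tube, then incubated at 37 °C for 16–18 h. Reference drugs: nitrofurazone for bacteria, fluconazole for Candida.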

For assay [2], the system named is Escherichia coli. Put plainly: Antimicrobial activity against sEscherichia coli ATCC 25922 after 16 to 18 hrs by serial dilution method. The gist of the method:
as §1

For assay [3], the system named is Pseudomonas aeruginosa. The assay can be described thus: Antimicrobial activity against sPseudomonas aeruginosa ATCC 27853 after 16 to 18 hrs by serial dilution method. A digest of the protocol: as §1
The test system of assay [4] is Bacillus subtilis. The assay can be described thus: Antimicrobial activity against Bacillus subtilis after 16 to 18 hrs by serial dilution method. A digest of the protocol:
as §1

Assay [5] has as its system Candida albicans. Put plainly: Antimicrobial activity against Candida albicans NCIM 3100 after 16 to 18 hrs by serial dilution method. The gist of the method:
as §1

Converted amounts (≈) assume the structure as drawn.

For the compound `O=C(c1ccccc1)c1cn(-c2ccccc2)nc1-c1ccc([N+](=O)[O-])s1`, the MIC in assay [1], in assay [2], in assay [3], in assay [4] and in assay [5] was 0.25 µg/mL (≈ 0.666 µM) each time.

For `Cc1ccc(C(=O)c2cn(-c3ccc(C)cc3)nc2-c2ccc([N+](=O)[O-])s2)cc1`, the MIC in assay [1], in assay [2], in assay [3], in assay [4] and in assay [5] was 0.125 µg/mL (≈ 0.31 µM) in each case.

As to `Cc1ccc(-n2cc(C(=O)c3ccc(Cl)cc3)c(-c3ccc([N+](=O)[O-])s3)n2)cc1`, the MIC in assay [1], in assay [2], in assay [3], in assay [4] and in assay [5] was 0.125 µg/mL (≈ 0.295 µM) each time.

For the compound `Cc1ccc(-n2cc(C(=O)c3ccccc3)c(-c3ccc([N+](=O)[O-])s3)n2)cc1`, the MIC in assay [1], in assay [2], in assay [3], in assay [4] and in assay [5] was 0.25 µg/mL (≈ 0.642 µM) in each case.

Regarding `Cc1ccc(C(=O)c2cn(-c3ccccc3)nc2-c2ccc([N+](=O)[O-])s2)cc1`, the MIC in assay [1], in assay [2], in assay [3], in assay [4] and in assay [5] was 0.25 µg/mL (≈ 0.642 µM) in each case.

With `COc1ccc(-n2cc(C(=O)c3ccc(Cl)cc3)c(-c3ccc([N+](=O)[O-])s3)n2)cc1`, the MIC in assay [1] was found to be 0.25 µg/mL (≈ 0.568 µM); in assay [2] it was 0.25 µg/mL (≈ 0.568 µM); in assay [3], 0.25 µg/mL (≈ 0.568 µM); in assay [4], 0.25 µg/mL (≈ 0.568 µM); in assay [5], 0.125 µg/mL (≈ 0.284 µM).

Turning to `COc1ccc(-n2cc(C(=O)c3ccccc3)c(-c3ccc([N+](=O)[O-])s3)n2)cc1`, the MIC in assay [1], in assay [2], in assay [3], in assay [4] and in assay [5] was 0.25 µg/mL (≈ 0.617 µM) throughout.

With `COc1ccc(C(=O)c2cn(-c3ccccc3)nc2-c2ccc([N+](=O)[O-])s2)cc1`, the MIC in assay [1], in assay [2], in assay [3], in assay [4] and in assay [5] was 0.25 µg/mL (≈ 0.617 µM) each time.

On to `O=C(c1ccc(Cl)cc1)c1cn(-c2ccccc2)nc1-c1ccc([N+](=O)[O-])s1`, for which the MIC in assay [1], in assay [2], in assay [3], in assay [4] and in assay [5] was 0.125 µg/mL (≈ 0.305 µM) each time.

For the compound `COc1ccc(-n2cc(C(=O)c3ccc(C)cc3)c(-c3ccc([N+](=O)[O-])s3)n2)cc1`, the MIC in assay [1], in assay [2], in assay [3], in assay [4] and in assay [5] was 0.25 µg/mL (≈ 0.596 µM) each time.

In assay [5], `OC(Cn1cncn1)(Cn1cncn1)c1ccc(F)cc1F` [FLUCONAZOLE] had an MIC of 0.25 µg/mL (≈ 0.816 µM).

For `NC(=O)N/N=C/c1ccc([N+](=O)[O-])o1` [NITROFURAZONE], the MIC in assay [1], in assay [2], in assay [3] and in assay [4] was 0.25 µg/mL (≈ 1.26 µM) each time.
